Assay results from ChEMBL document CHEMBL4840316, “Structure-based screening for the discovery of 1,2,4-oxadiazoles as promising hits for the development of new anti-inflammatory agents interfering with eicosanoid biosynthesis pathways” (Eur J Med Chem, 2021).
Calls of active or inactive are those of the source. No cut-off for these calls is given here.

How the values were obtained:
[1] = system: Mus musculus; assay: Antiinflammatory activity in zymosan-induced CD-1 mouse peritonitis model assessed as reduction in zymosan-induced IL-6 level in peritoneal exudate at 3 mg/kg, ip treated with compound for 30 mins after 4 to 24 hrs zymosan stimulation by ELISA; assay type: functional, organism-based
[2] = system: Mus musculus; assay: Antiinflammatory activity in zymosan-induced CD-1 mouse peritonitis model assessed as reduction in zymosan-induced neutrophil recruitment at 10 mg/kg, ip treated with compound for 30 mins after 24 hrs zymosan stimulation by ELISA; assay type: functional, organism-based
Procedure, shortened: (§1)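 Male CD-1 mice (10–14 wk, 25–30 g), n = 6/group, injected i.p. with boiled zymosan A (500 mg/kg in PBS). Compound (0.1–10 mg/kg, DMSO/saline 1:3) given i.p. 30 min afterwards. Peritoneal lavage with 2 mL PBS at 4 or 24 h. Total leukocytes counted by automated counter with trypan blue, normalized to exudate. Mean ± S.D.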

[3] = system: Mus musculus; assay: Antiinflammatory activity in zymosan-induced CD-1 mouse peritonitis model assessed as reduction in zymosan-induced TNF-alpha level in peritoneal exudate at 3 mg/kg, ip treated with compound for 30 mins after 4 to 24 hrs zymosan stimulation by ELISA; assay type: functional, organism-based
[4] = system: Mus musculus; assay: Antiinflammatory activity in zymosan-induced CD-1 mouse peritonitis model assessed as reduction in zymosan-induced IL-1beta level in peritoneal exudate at 3 mg/kg, ip treated with compound for 30 mins after 4 to 24 hrs zymosan stimulation by ELISA; assay type: functional, organism-based
[5] = system: Mus musculus; assay: Antiinflammatory activity in zymosan-induced CD-1 mouse peritonitis model assessed as reduction in zymosan-induced neutrophil recruitment at 10 mg/kg, ip treated with compound for 30 mins after 4 hrs zymosan stimulation by ELISA; assay type: functional, organism-based; procedure, shortened: as §1
[6] = target: Prostaglandin G/H synthase 1 (Ovis aries) (UniProt P05979); assay: Inhibition of ovine COX-1 assessed as residual activity at 10 uM using arachidonic acid as substrate preincubated for 5 mins by RP-HPLC method relative to control; settings: time 10.0 min
[7] = system: A549; assay: Cytotoxicity against human A549 cells assessed as cell viability at 10 uM measured after 48 hrs by MTT assay; assay type: cell-based; settings: a549, 48 h
Procedure, shortened: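 A549 cells in DMEM + 10% FBS, 2 × 10^4 per well, seeded in triplicate. Exposed to 10 µM compound or 0.1% DMSO for 48 h at 37 °C, 5% CO2. MTT added for 1 h, formazan dissolved in DMSO, absorbance read at 570 nm. Viability given as % of vehicle, n = 3.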

[8] = target: T1, Polyunsaturated fatty acid 5-lipoxygenase (Homo sapiens) (UniProt P09917); assay: Inhibition of 5-LO (unknown origin) expressed in Escherichia coli BL21 assessed as residual activity at 10 uM by RP-HPLC method relative to control
T1 sequence (whole entry): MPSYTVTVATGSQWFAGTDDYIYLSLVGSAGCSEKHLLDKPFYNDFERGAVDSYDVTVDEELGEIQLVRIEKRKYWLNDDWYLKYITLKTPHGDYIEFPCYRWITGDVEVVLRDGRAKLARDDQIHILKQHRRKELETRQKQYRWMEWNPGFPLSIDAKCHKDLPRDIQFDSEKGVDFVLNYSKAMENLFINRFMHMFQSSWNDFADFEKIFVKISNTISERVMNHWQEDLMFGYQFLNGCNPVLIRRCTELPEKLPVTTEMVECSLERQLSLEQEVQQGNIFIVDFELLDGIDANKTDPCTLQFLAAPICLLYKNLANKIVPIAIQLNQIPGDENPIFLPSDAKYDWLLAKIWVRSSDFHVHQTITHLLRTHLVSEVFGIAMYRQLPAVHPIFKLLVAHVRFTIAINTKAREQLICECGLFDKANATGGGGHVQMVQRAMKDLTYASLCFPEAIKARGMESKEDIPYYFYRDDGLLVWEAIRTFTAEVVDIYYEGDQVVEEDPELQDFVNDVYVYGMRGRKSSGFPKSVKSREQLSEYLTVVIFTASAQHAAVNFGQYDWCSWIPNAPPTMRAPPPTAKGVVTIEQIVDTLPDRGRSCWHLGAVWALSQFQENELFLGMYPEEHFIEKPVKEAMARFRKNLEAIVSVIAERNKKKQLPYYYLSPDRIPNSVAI
Procedure, shortened: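 Human recombinant 5-LO expressed in E. coli BL21 and purified on ATP-agarose. 0.5 µg enzyme in 1 mL PBS + 1 mM EDTA pre-incubated with compound or 0.1% DMSO for 10 min on ice. Reaction started with 20 µM AA and 2 mM CaCl2, run 10 min at 37 °C, stopped with ice-cold methanol. Products analysed; activity as % of control.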

[9] = system: Monocyte; assay: Cytotoxicity against human monocyte cells assessed as cell viability at 10 uM measured after 24 hrs by MTT assay; assay type: cell-based
Procedure, shortened: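 Human monocytes isolated from PBMC by adherence, 0.2 × 10^6 per well in buffer. Exposed to 10 µM compound or 0.5% DMSO for 24 h (37 °C, 5% CO2). MTT for 2 h, then SDS lysis (10%, pH 4.5) for 17 h. Absorbance read at 570 nm; viability as % of vehicle, n = 3.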

[10] = target: T1, Polyunsaturated fatty acid 5-lipoxygenase (Homo sapiens); assay: Inhibition of 5-LO in A23187-stimulated human intact neutrophils assessed as reduction in LTB4/5-HETE formation by measuring residual activity at 10 uM measured after 20 mins by RP-HPLC method; assay type: tissue-based; settings: Neutrophil
Procedure, shortened: (§2)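 Human neutrophils at 5 × 10^6/mL in PBS with 0.1% glucose and 1 mM CaCl2. Pre-incubated with compound or 0.1% DMSO for 10 min at 37 °C. Stimulated with 2.5 µM A23187, with or without 20 µM AA, for 10 min at 37 °C. Stopped with cold methanol; PGB1 internal standard. LTB4, its trans isomers and 5-HETE quantified by SPE and RP-HPLC; % of control.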

[11] = target: T2, Prostaglandin E synthase (Homo sapiens) (UniProt O14684); assay: Inhibition of mPGES-1 obtained from IL-beta stimulated human A549 cells microsomes assessed as residual activity by measuring conversion of PGH2 to PGE2 at 10 uM by cell-free RP-HPLC method; settings: Microsome
T2 sequence (whole entry): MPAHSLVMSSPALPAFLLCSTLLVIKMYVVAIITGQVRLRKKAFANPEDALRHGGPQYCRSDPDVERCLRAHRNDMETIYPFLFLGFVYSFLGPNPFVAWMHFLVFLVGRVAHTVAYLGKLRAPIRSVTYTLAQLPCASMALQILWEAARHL
Procedure, shortened: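 Microsomes from A549 cells stimulated with IL-1β (1 ng/ml) for 48 h. Diluted in 0.1 M potassium phosphate pH 7.4 with 2.5 mM glutathione. Pre-incubated 15 min on ice with compound (single 10 µM, or 0.03–10 µM for the curve) or 1% DMSO. 20 µM PGH2 added for 1 min; stopped with FeCl3/citric acid containing 11β-PGE2 standard. PGE2 measured by SPE and RP-HPLC. n = 3.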

[12] = target: T3, Bifunctional epoxide hydrolase 2 (Homo sapiens) (UniProt P34913); assay: Inhibition of recombinant human sEH expressed in sf9 insect cells assessed as residual activity at 10 uM using PHOME as substrate preincubated for 15 mins followed by substrate addition and measured after 60 mins relative to control; settings: time 75.0 min
T3 sequence (whole entry): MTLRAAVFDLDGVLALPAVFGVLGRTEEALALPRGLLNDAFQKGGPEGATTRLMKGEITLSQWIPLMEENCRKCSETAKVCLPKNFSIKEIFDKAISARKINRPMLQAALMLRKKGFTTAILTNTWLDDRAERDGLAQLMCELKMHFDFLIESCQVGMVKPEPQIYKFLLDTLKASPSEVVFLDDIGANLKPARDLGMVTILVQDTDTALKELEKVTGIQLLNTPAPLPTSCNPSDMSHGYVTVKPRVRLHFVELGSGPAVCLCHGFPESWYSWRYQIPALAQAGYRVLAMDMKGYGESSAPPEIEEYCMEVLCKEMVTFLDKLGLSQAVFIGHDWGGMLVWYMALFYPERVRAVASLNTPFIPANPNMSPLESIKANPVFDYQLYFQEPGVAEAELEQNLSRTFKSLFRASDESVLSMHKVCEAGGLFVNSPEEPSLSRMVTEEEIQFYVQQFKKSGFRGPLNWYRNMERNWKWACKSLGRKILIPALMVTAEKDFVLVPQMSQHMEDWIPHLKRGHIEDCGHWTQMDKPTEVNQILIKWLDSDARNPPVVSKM
Procedure, shortened: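 Human recombinant sEH from baculovirus-infected Sf9 cells, affinity-purified. Diluted in 25 mM Tris pH 7 with 0.1 mg/mL BSA. Pre-incubated 15 min at room temperature with 10 µM compound or 0.1% DMSO. 50 µM PHOME added, run 60 min at room temperature, stopped with ZnSO4. Fluorescence read at ex 330 / em 465 nm.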

[13] = target: T1, Polyunsaturated fatty acid 5-lipoxygenase (Homo sapiens); assay: Inhibition of 5-LO in A23187/AA-stimulated human intact neutrophils assessed as reduction in LTB4/5-HETE formation by measuring residual activity at 10 uM measured after 20 mins by RP-HPLC method; assay type: tissue-based; settings: Neutrophil; procedure, shortened: as §2

Chain of Prostaglandin G/H synthase 1 (Ovis aries) (P05979 whole entry, looked up): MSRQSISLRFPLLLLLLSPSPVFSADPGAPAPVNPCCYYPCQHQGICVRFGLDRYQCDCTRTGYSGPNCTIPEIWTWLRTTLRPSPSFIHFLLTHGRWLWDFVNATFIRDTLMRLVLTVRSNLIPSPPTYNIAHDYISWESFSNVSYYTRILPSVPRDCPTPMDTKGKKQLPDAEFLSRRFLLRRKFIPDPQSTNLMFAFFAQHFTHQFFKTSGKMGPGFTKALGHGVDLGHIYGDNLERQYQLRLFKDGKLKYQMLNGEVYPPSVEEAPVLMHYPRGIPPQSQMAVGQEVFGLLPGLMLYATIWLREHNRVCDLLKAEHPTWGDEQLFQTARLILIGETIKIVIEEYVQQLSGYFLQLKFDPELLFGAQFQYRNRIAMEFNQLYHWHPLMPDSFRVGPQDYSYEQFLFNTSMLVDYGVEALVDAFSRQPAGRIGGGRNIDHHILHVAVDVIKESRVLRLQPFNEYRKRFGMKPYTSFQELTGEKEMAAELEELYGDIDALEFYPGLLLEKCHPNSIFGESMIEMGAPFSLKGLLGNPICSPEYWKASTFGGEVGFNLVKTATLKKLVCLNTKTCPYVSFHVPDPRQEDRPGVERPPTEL

SMILES	Activity [10] [%]	Activity [11] [%]	Activity [13] [%]	further results
C[C@@H]1C[C@H]2[C@@H]3CCC4=CC(=O)C=C[C@]4(C)[C@@]3(F)[C@@H](O)C[C@]2(C)[C@@]1(O)C(=O)CO				Activity [1]: Active; Activity [2]: Active; Activity [3]: Active; Activity [4]: Active; Activity [5]: Active
c1cc(-c2nc(-c3ccc(-c4ccsc4)cc3)no2)c2cc[nH]c2c1	59.7	63.2	99.3	
CC(=O)N1C[C@H](O)C[C@H]1c1nc(-c2ccc(-c3ccsc3)cc2)no1	92.6	82.2	89.5	
Oc1cccc(-c2nc(-c3ccc(-c4ccsc4)cc3)no2)c1	> 100	84.1	> 100	
Nc1ccc(O)c(-c2nc(-c3ccc(-c4ccsc4)cc3)no2)c1	84.3	81.9	29.6	

The next lines start with results.

Activity [10] [%]	Activity [11] [%]	Activity [13] [%]	SMILES	further results
6.02	62.9	7.54	CC(c1ccc(O)cc1)c1nc(-c2ccc(-c3ccsc3)cc2)no1 (configuration not stated)	Activity [6]: 22.5%; Activity [7]: Non-Toxic; Activity [8]: 61.8%; Activity [9]: Non-Toxic; Activity [12]: > 50%
95	82.7	74.4	N[C@@H](Cc1ccc(O)cc1)c1nc(-c2ccc(-c3ccsc3)cc2)no1	
47.5	67.6	50.3	N[C@H](c1ccc(O)cc1)c1nc(-c2ccc(-c3ccsc3)cc2)no1	
78	84.7	61.3	CC(N)(Cc1ccc(O)cc1)c1nc(-c2ccc(-c3ccsc3)cc2)no1 (configuration not stated)	
73.6	93.1	65.2	OCc1ccc(Cc2nc(-c3ccc(-c4ccsc4)cc3)no2)cc1	
